MC4R antagonist = human MC4R antagonism in cAMP assay; P32245; MC4R-expressing cells, MTII-stimulated cAMP, LANCE TR-FRET; hit rate 0.48% among 360,000; inhibition, % at 6.5 µM;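 active means inhibition above its plate's cutoff, the mean of tested wells on that plate plus 3 SD, cut at about 29% in these data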;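 further: 0% = Melanotan II alone and 100% = Melanotan II plus saturating MCL0020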
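Assay system: human MC4R-expressing U2OS cells; reagent: Melanotan II stimulation of cells; dosing: 6.5 µM single dose; timing: compound 30 min, challenge 1 h, detection 1 h; signal: TR-FRET cAMP assay; replicates: one well per compound, no replicates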
MC4R ag barr = human MC4R agonism via beta-arrestin; P32245; U2OS MC4R beta-arrestin complementation, luminescence; percent of melanotan II response, DMSO zero; activation, % at 8.9 µM; hit rate 0.98% among 360,000;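 active means activation above a per-plate cutoff, the mean activation of sample wells on that plate plus 3 SD, cut at about 8% in these data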
EBI2 antag = EBI2 (human) antagonism. P32249. EBI2 beta-arrestin recruitment, luminescence, 7a,25-OHC stimulated. inhibition, % at 5 µM. hit rate 0.81% among 360,000. AID 651636; in the data active means inhibition above about 38%;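 further: enzyme fragment complementation signal reports receptor beta-arrestin coupling in cells; 0% = agonist plus DMSO wells and 100% = wells without agonist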
Target sequence (P32249 whole entry, looked up, the tested form may be a part): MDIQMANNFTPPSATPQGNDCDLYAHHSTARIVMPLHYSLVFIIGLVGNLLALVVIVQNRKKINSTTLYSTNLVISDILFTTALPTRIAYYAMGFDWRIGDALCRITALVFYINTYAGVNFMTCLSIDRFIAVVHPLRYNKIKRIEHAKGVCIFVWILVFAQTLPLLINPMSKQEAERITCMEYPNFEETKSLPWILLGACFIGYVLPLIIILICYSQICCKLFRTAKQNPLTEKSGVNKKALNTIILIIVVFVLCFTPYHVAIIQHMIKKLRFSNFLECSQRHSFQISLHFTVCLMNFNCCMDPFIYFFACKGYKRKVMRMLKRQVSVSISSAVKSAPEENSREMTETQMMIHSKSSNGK
Myeloid diff 2 = promotes myeloid progenitor differentiation. hit rate 1% among 360,000. ER-HoxA9 myeloid progenitors, lysozyme-GFP differentiation, flow cytometry. calls only at 10 µM. AID 624256;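 active means normalized GFP-positive differentiation at or above the plate's own cutoff, the solvent-only control mean plus 3 SD; inconclusive means no clear call, values can overlap the other calls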;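 further: cells exposed to compound for four days before flow analysis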
Exocytosis inh = blocks lytic granule exocytosis | TALL-104 LAMP-1 surface exposure, flow cytometry; cells stimulated with thapsigargin and PMA | inhibition, % at 10 µM | hit rate 0.66% among 360,000 | AID 651702;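 active means inhibition above about 55%, limit read from the data; inconclusive means no clear call, values can overlap the other calls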
Numbers without * were called inactive; i = inactive; ? = inconclusive; . = no result shown; + = active, no number. Shown are actives, neighbours in structure and some others; about 3.7% of the full set was active somewhere.

SMILES	MC4R antagonist	MC4R ag barr	EBI2 antag	Myeloid diff 2	Exocytosis inh
CCC(=O)Nc1sc(C(=O)Nc2ccccc2F)c(C)c1C(=O)OC	14	3	11	i	-14
CCCS(=O)(=O)NC(=O)C1(C)CCCN(C(=O)C2(c3ccc(Cl)cc3)CCCC2)C1 (stereo not drawn)	13	0	-6	i	0
COc1c2ccc(C(=O)NCCCCc3ccccc3)cc2nn1C	-1	-2	-14	+	3
CCN(CC)CCN1C(=O)C(=O)/C(=C(/O)c2ccc3c(c2)CC(C)O3)C1c1ccc(OC)cc1 (stereo not drawn)	13	0	6	i	92*
COc1ccc(CCNc2ccc(C(CC(N)=O)NC(=O)c3ccccc3)cc2[N+](=O)[O-])cc1 (stereo not drawn)	2	3	-3	+	-1
CN(C)S(=O)(=O)N1CCC(Oc2ccc(C(=O)N3CCCCCC3)cc2)CC1	-2	-2	-11	+	-3
CC[C@H](C)[C@@H](CO)NC(=O)[C@H]1O[C@@H](n2ccc(N)nc2=O)[C@H](O)[C@@H]1O	.	.	-4	i	0
CCOC(=O)c1ccc2[nH]c3c(c2c1)CCCC3	1	2	22	i	-4
CC1=C(C(=O)N(C(C)C)C(C)C)CC(CC(=O)NC2CC2)C(=O)N1Cc1ccc(C(C)(C)C)cc1 (stereo not drawn)	.	.	3	i	-12
O=C(Cc1cn(-c2ccccc2)nc1-c1ccccc1)N1CCCCC1	11	1	2	i	-12
Cc1ccc(-n2nc(C)c(C(=O)Nc3cccc(C(=O)NC4CC4)c3)n2)c(C)c1	0	0	6	i	0
CCOc1cc(/C=C2/SC(=S)N(Cc3ccccc3)C2=O)ccc1O	-13	-5	24	+	-9
COc1cccc(-c2nc(CS(=O)(=O)CC(=O)NCCCN3CCN(C)CC3)c(C)o2)c1	1	0	7	i	-1
Cc1ccc(S(=O)(=O)N(Cc2ccc(Cl)cc2)c2ccccc2C(=O)NCc2ccco2)cc1	13	-2	19	i	14
CC(=O)Nc1cc(-c2cccc(C(=O)N(C)C)c2)cn2c(-c3cccc(C(=O)N(C)C)c3)cnc12	17	1	0	i	2
O=C(NN1C(=O)/C(=C/c2ccc(O)cc2)SC1=S)c1cccc(O)c1	1	-3	4	i	0
Cc1oc(-c2ccc(Cl)cc2)nc1CN1CCC(C(=O)N2CCc3ccccc3C2)CC1	11	0	10	+	31
CCCCNC(=O)C1C(c2ccc(OC)cc2)=Nc2ccccc2N1C(=O)Cc1cc(OC)cc(OC)c1 (stereo not drawn)	.	.	5	i	-3
O=S(=O)(NCCN1CCOCC1)c1ccc(Cl)c(Cl)c1	-5	-3	1	i	?
N#CCCN1CCCc2cc(N=Nc3ccc(C(F)(F)F)cc3)ccc21	23	-3	56*	i	34
CN(Cc1ccccc1)C(=O)C(=O)c1c[nH]c2ccccc12	-2	0	9	i	-4
Cc1ccn2c(NC3CCCCC3)c(-c3ccc(SC4CCCCC4)cc3)nc2c1	.	.	23	+	-1
COC(=O)[C@H](NC(=O)c1cc(-c2ccccc2)sc1N)C(C)C	.	.	18	i	12
CNC[C@H](CC1CCCCC1)NC[C@H](Cc1ccccc1)NCCC12CC3CC(CC(C3)C1)C2	27	26*	7	.	-4
CCOC(=O)C1CCCN(Cc2ccc(OCc3ccccc3)cc2)C1 (stereo not drawn)	1	0	-8	i	47
SMILES	MC4R antagonist	MC4R ag barr	EBI2 antag	Myeloid diff 2	Exocytosis inh
COc1cc(N(Cc2ccccc2)Cc2ccccc2)c2ncn(C(C)C)c2c1	-6	3	11	i	-1
CCCS(=O)(=O)NC(=O)C1(C)CCN(C(=O)c2ccc(OC)cc2)C1 (stereo not drawn)	-8	0	-8	i	-4
Cc1ccc(C(=O)N[C@H](C(=O)Nc2sccc2C(N)=O)C(C)C)cc1	2	-2	-5	+	-20
Cc1cc(C)nc(Nc2nc(C(N)Cc3ccc(F)cc3)cs2)n1 (stereo not drawn)	-3	1	8	i	-2
O=C(Nc1ccc(Cn2cccn2)cc1)c1ccc(COc2cccc(Br)c2)cc1	4	0	25	+	-1
COc1cccc(N2CCN(c3ccc4nnc(CCC(=O)Nc5ccc(OC)c(OC)c5)n4n3)CC2)c1	0	-1	1	i	-2
Cc1ccc(C(=O)C=Cc2ccc3c(c2)OCO3)c(C)c1	-4	1	8	i	6
CN1CCN(CC(=O)N2CCn3c4c(c5cc(C6CCCCC6)ccc53)CCCC42)CC1 (stereo not drawn)	-5	27*	1	.	77*
CCN(CC)C(=S)SSC(=S)N(CC)CC	-7	-2	12	?	64*
CC1CCCN(S(=O)(=O)c2ccc(C(=O)Nc3nnc(-c4ccccn4)o3)cc2)C1 (stereo not drawn)	3	-2	-5	i	12
CC(C)(CN1CCN(c2ccccc2)CC1)NS(=O)(=O)c1ccccc1	5	1	8	i	-2
CC1CCCC(C)N1C(=O)c1cc(-c2ccco2)on1 (stereo not drawn)	-4	0	-7	+	-5
COc1ccc(O)c(C2=Nc3ccccc3N=C(c3ccccc3)C2)c1	6	-4	21	i	2
Cc1ccnc(NC(=S)N2CCN(c3cccc(C(F)(F)F)c3)CC2)c1	13	-3	-7	i	2
CSc1nc2ccsc2c(=O)n1-c1ccccn1	8	-3	2	i	2
CCN1C(=O)/C(=C/C=C2/Sc3ccc4ccccc4c3N2CCO)SC1=S	0	0	12	+	4
O=C(Nc1ccc2c3c(cccc13)CC2)c1ccco1	-1	1	-8	+	-4
COc1ccc(C(=O)Nc2ccccc2C(=O)NCCN2CCOCC2)cc1OC	8	-1	-1	+	-6
CCOc1ccc(OC(=O)C(CCS(C)(=O)=O)N2C(=O)c3ccccc3C2=O)cc1 (stereo not drawn)	7	3	-8	+	4
Cc1nc(C(=O)N2CCc3c([nH]c4ccccc34)C2c2cc(F)ccc2F)cs1 (stereo not drawn)	1	0	6	i	0
O=C(NCCc1ccccc1)c1cccc(NC(=O)C2CC2)c1	-5	2	-6	+	-2
C=CCn1c(SCC#N)nnc1-c1ccc2ncccc2c1	8	0	1	i	3
Oc1c(Cl)cc(Cl)cc1/C=N/c1nc(-c2ccc(Cl)cc2)cs1	34*	-2	-2	i	20

Screens: PubChem BioAssay, several laboratories
